High-throughput results deposited in PubChem by Broad Institute.
MLL AF4-AF9 inh – inhibitors of human MLL-AF4/AF9 interaction. P42568. AlphaScreen, biotin-AF4 peptide binding to FLAG-AF9. inhibition, % at 10 µM. 0.47% of 350,000 active;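 active = every replicate reaching a set inhibition limit, whatever the replicate mean, cut at about 25% in these data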;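 note: 0% = plate neutral control median and 100% = total signal loss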
Ecoli rRNA inh – inhibitors of bacterial rRNA selective over humanized ribosomes; E. coli WT GFP vs humanized-ribosome RFP mutants, fluorescence, 24 h; stronger effect = lower value; DMSO median 0, no signal -100; GFP signal change (wild-type ribosome), % (test concentration not listed); 1.6% of 350,000 active; AID 720706;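 active = significant combined selectivity score with lowered wild-type GFP, culture density cut under 30%, mutant RFP and density less affected; inactive = any of these conditions unmet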
E-sel inducer – E-selectin induction on HUVECs. P16581. HUVEC E-selectin immunofluorescence imaging; normalized: neutral wells 0, TNF-alpha wells 100. activation, % at 7.58 µM. 0.37% of 260,000 active. AID 686992;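 active = mean E-selectin-positive cell signal at least 10% of the positive control, reached in at least 60% of replicates, without over 20% cell loss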
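Material: HUVEC primary endothelial cells; Amount: 3,000 cells per well; Dosing: single concentration; Medium: EGM-2 growth medium on 0.1% gelatin-coated wells; Read-out basis: percent E-selectin-positive cells; Signal: immunofluorescence imaging; Control set: TNF-alpha, DMSO.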
RAD52 inh – blocks human RAD52 DNA annealing; P43351; recombinant RAD52 DNA annealing, FRET fluorescence; inhibition, % at 18.7 µM; 0.46% of 360,000 active; AID 651710;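 active = every replicate showing at least 50% inhibition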
GSIS activator – GLuc luminescence reporter in INS-1E cells, primary screen for activators of glucose-dependent secretion of insulin. INS-1E GLuc reporter insulin secretion, 2-3 h. activation, % at 16.6 µM. 0.61% of 370,000 active;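 active = lowest replicate activation of at least 40%, so every replicate reaches that level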;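 note: 0% = median of neutral control wells and 100% = median of IBMX positive control wells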
RAD54 branch – RAD54 (human) branch migration inhibition; RAD54 Holliday junction branch migration, FAM/BHQ fluorescence; Q92698; inhibition, % at 10.4 µM; 0.14% of 360,000 active; AID 602329;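 active = mean normalized replicate activity at least 40 and at least half of replicates scoring 40 or more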;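 note: 0% = median of neutral control wells and 100% = median of positive control wells; inhibitors cause a drop in the FAM fluorescence signal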
Target sequence (Q92698 whole entry, looked up): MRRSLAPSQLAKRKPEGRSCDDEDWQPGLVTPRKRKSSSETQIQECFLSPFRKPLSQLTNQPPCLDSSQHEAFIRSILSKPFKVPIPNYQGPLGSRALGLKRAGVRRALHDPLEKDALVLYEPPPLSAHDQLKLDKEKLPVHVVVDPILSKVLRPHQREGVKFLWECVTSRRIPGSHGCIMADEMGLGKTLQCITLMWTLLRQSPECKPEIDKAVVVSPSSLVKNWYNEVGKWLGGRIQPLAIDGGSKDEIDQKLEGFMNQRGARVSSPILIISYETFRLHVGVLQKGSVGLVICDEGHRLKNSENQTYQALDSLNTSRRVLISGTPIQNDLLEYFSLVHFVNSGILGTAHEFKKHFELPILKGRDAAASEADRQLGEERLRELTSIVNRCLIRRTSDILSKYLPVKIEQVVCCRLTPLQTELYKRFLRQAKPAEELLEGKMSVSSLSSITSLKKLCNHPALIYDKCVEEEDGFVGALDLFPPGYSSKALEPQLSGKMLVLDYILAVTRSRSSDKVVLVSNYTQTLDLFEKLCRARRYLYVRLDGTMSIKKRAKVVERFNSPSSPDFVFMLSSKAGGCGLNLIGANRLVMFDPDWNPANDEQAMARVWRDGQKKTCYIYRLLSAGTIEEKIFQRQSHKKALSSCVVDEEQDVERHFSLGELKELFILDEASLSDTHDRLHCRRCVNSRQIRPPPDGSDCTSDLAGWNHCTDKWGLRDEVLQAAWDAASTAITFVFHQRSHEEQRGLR
RAD52 DNA ctr – binds DNA, flagging false RAD52 inhibitor hits | shares compounds with RAD52 inh | Salmon sperm DNA/acridine orange FP displacement, DNA binding | AC50, µM | 8% of 1,000 active | AID 652128;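 active = fitted half-maximal concentration for signal loss at or below twice the highest dose tested, in every separate run, actives reach about 64 µM in these data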
* = called active by the depositor; i = inactive; ? = inconclusive; · = no result given; ! = a repeat was not active. In the library only some 2.6% were active in any assay of this set; here they are far more common.

SMILES	MLL AF4-AF9 inh	Ecoli rRNA inh	E-sel inducer	RAD52 inh	GSIS activator	RAD54 branch	RAD52 DNA ctr
C[C@H]1CN([C@@H](C)CO)C(=O)Cc2cc(NC(=O)Cc3ccccc3)ccc2O[C@H]1CN(C)Cc1ccc(C(=O)O)cc1	-3	1	-4	1	1	3	·
C[C@@H]1CNCCN1c1ccc(N2CCS(=O)(=O)CC2)c(C#N)c1	·	9	0	55*	8	·	i
CNCc1ccccc1Sc1cccc2ccccc12	·	·	·	·	4	·	·
COc1ccccc1-n1cnc2cc(NCc3ccccn3)ccc21	·	·	·	·	·	9	·
C/C=C/c1ccc([C@@H]2[C@H]3CN(S(=O)(=O)c4ccc(OC)cc4)CCCCN3[C@H]2CO)cc1	·	-6	1	-5	18	-6	·
COc1ccc(S(=O)(=O)Nc2cccc3c2O[C@@H](CN(C)Cc2ccc(Cl)c(Cl)c2)[C@H](C)CN([C@@H](C)CO)C3=O)cc1	·	-4	0	·	-25	·	·
Cc1cc(C)n2nc(SCc3nnc(SCc4ccccc4C)s3)nc2n1	-12	-13	·	-18	-41	4	·
CN[C@H]1C[C@H]2c3[nH]c4ccc(-c5cccc(C)c5)cc4c3CCN2C[C@H]1[C@H](C)O	40*	-57	0	58*	0	3	i
CCN(CCN(C)C)C(=O)c1ccc2c(c1NCCO)C(=O)c1ccccc1C2=O	17	-33	0	58*	-4	·	58µM*
Cc1ccc(C2CC(=O)Oc3cc(C)cc(C)c32)cc1 (stereo unspecified)	-1	-47	-6	-11	15	6	·
CCCNc1nc(Cl)nc(NCc2cccnc2)n1	15	17	·	85*	-3	·	i
C[C@H]1CCCCO[C@@H](CN(C)CC2CCCCC2)[C@@H](C)CN([C@@H](C)CO)C(=O)c2cc(NS(=O)(=O)c3ccc(F)cc3)ccc2O1	7	-6	0	38	-10	-6	·
Cc1ccccc1S(=O)(=O)NCC[C@H]1CC[C@@H](NC(=O)Nc2cccc(Cl)c2)[C@@H](CO)O1	1	-7	0	5	-25	8	·
COc1ccc(OCC(=O)Nc2ccc(N3CCCCC3)cc2)cc1	-2	2	·	-8	-1	·	·
O=C(Cc1ccccn1)NCC[C@H]1CC[C@H](NC(=O)Nc2ccc(Cl)cc2)[C@@H](CO)O1	-19	-1	0	-6	6	9	·
C[C@@H]1CN([C@H](C)CO)C(=O)Cc2cc(NC(=O)c3ccncc3)ccc2O[C@@H]1CN(C)S(=O)(=O)c1ccc(Cl)cc1	0	1	0	-9	27	5	·
Cc1ccc2nc(N=C(N)N)nc(C)c2c1	0	-18	·	51*	-6	?	i
CSc1nc2c(cnn2-c2ccccc2)c(=O)n1N	-3	-1	·	-1	4	·	·
COc1cc(NC(C)CCCN)c2ncccc2c1 (stereo unspecified)	31*	·	0	84*	·	27	i
COCCNC(=S)Nc1ccc2nc(N3CCN(C)CC3)cc(C)c2c1	8	2	0	52*	1	22	i
CCCCCc1cc(=O)oc2c(C(CCN(CC)CC)c3ccc(N(C)C)cc3)c(OC)cc(OC)c12 (stereo unspecified)	52*	-48	·	60*	·	17	i
O=C(NCc1ccc(Cl)c(Cl)c1)c1cc(C2CCCCN2C(=O)C2CCCCC2)on1 (stereo unspecified)	-8	2	-2	-6	-13	1	·
O=C(c1ccccn1)N1CC(=O)N2[C@H](CO)[C@@H](c3ccc(C#Cc4ccccc4)cc3)[C@H]2C1	1	4	0	-17	11	·	·
Cc1ccc(F)cc1-c1cc2nc(NCCCN(C)C)n(C)c(=O)c2s1	2	3	0	56*	-12	33	i
O=C1C(CSCc2ccccc2)NC(=S)N1c1ccccc1 (stereo unspecified)	-3	·	0	56*	·	7	i
SMILES	MLL AF4-AF9 inh	Ecoli rRNA inh	E-sel inducer	RAD52 inh	GSIS activator	RAD54 branch	RAD52 DNA ctr
CCC(/C=C1\Sc2ccc(OC)cc2N1CCO)=C\c1sc2ccc(OC)cc2[n+]1CCO	22	4	0	83*	2	11	i
CN1CCc2cccc3c2[C@H]1Cc1ccc(O)c(O)c1-3	29*!	-5	0	90*!	-11	32	i
Cc1nn2c(NCc3ccccn3)cc(C(C)(C)C)nc2c1-c1ccccc1	·	21	·	-13	21	0	·
CNC12CCc3cc(OC)c(OC)c(c31)-c1cc3c(cc1C2)OCO3 (stereo unspecified)	·	-8	·	54*	-21	·	i
Cc1ccc(-c2nc(C(=O)NCCCN3CCOCC3)cc3c2[nH]c2ccccc23)cc1	15	·	·	94*	·	30	i
NC(COCc1ccccc1)c1csc(Nc2ccc(C(F)(F)F)cn2)n1 (stereo unspecified)	-10	-39	0	-38	254	3	·
CCN1/C(=C/c2sc(-c3ccccc3C)c[n+]2C)Sc2ccccc21	3	-54	-4	69*	0	·	i
CCn1c(C)c(C(C)=O)c(NCc2ccccc2)nc1=S	19	-7	·	68*	1	7	i
O=C(Cc1cccc2ccccc12)Nc1cc(Cl)ccc1C(=O)O	-4	-50	0	-10	-5	0	·
Cc1ccc(-c2[nH]c3cc(C(=O)NCCCn4ccnc4)ccc3c(=O)c2O)cc1	57*	-21*	·	80*	-1	9	i
Cc1cccc(S(=O)(=O)N2CC[C@@H]3[C@H](CO)Nc4ccc(C#Cc5cccnc5)cc4[C@@H]32)c1	·	-7	-1	·	-1	2	·
O=C(C[n+]1ccccc1)N/N=C/c1ccco1	8	9	·	50*	7	·	i
